Biological target: Amyloid-beta precursor protein (Homo sapiens, UniProt P05067)
Assay: Displacement of [125I]IMPY from beta-amyloid plaques in Alzheimer's disease patient brain homogenate
Format: tissue-based
Outline: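 Test compound was added at 10^-5–10^-10 M, serially diluted in PBS containing 0.1% BSA. Nonspecific binding was defined with 600 nM unlabeled IMPY. Incubation was 37 °C for 2 h, followed by GF/B vacuum filtration, PBS washes and γ counting. Ki came from nonlinear regression.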

Amyloid-beta precursor protein, sequence (P05067 whole entry): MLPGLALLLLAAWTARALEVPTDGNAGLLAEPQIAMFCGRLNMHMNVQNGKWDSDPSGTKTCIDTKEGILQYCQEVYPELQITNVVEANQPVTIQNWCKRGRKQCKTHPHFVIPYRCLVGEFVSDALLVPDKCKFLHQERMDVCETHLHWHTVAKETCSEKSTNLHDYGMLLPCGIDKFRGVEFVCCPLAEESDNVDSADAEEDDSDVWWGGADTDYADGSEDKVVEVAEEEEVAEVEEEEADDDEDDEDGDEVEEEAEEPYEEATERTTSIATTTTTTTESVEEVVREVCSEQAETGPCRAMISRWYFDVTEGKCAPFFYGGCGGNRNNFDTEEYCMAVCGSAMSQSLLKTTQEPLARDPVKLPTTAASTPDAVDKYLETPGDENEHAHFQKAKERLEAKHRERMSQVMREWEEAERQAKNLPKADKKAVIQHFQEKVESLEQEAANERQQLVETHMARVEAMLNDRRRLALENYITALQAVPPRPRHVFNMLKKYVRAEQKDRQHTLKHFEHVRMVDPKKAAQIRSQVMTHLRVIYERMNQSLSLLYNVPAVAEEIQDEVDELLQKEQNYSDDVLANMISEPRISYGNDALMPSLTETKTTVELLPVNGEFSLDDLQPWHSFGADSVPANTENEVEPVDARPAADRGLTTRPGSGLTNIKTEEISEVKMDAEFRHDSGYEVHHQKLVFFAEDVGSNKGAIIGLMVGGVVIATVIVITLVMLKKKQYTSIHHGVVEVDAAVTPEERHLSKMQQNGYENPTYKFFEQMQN

CNc1ccc2nc(-c3ccc(F)cc3)sc2c1
Ki: 4.1 nM

Reference: ChEMBL document CHEMBL1154674, “Synthesis and evaluation of three 18F-labeled aminophenylbenzothiazoles as amyloid imaging agents” (J Med Chem, 2009)
